Columns and labels:
[1] = Solubility of the compound in water; assay type: physicochemical; settings: buffer
[2] = Oral bioavailability in Sprague-Dawley rat at 30 mg/kg; assay type: ADME, organism-based; settings: in vivo
Renin [3] = biological target: T1, Renin (Homo sapiens, UniProt P00797); assay: Inhibition of human recombinant renin using Q-FRET substrate after 3 hrs by fluorescence assay
T1 sequence (P00797 whole entry): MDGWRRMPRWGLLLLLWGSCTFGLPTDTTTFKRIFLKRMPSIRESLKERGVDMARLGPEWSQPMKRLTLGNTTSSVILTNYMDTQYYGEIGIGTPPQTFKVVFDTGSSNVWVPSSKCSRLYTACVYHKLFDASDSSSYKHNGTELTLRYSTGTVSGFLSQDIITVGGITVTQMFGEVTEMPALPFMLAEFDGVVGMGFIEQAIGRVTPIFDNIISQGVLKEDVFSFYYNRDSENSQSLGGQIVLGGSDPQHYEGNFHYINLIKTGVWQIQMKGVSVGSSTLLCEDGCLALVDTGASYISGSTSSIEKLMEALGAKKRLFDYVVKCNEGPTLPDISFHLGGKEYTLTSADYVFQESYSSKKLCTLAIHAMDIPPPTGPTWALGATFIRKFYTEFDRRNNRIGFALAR

Renin [4] = biological target: T1, Renin; assay: Inhibition of renin in human plasma using Q-FRET substrate pretreated for 10 mins before substrate addition measured after 1 hr
[5] = biological target: Voltage-gated inwardly rectifying potassium channel KCNH2 (Homo sapiens, UniProt Q12809); assay: Inhibition of human ERG
Chain of Voltage-gated inwardly rectifying potassium channel KCNH2 (Q12809 whole entry): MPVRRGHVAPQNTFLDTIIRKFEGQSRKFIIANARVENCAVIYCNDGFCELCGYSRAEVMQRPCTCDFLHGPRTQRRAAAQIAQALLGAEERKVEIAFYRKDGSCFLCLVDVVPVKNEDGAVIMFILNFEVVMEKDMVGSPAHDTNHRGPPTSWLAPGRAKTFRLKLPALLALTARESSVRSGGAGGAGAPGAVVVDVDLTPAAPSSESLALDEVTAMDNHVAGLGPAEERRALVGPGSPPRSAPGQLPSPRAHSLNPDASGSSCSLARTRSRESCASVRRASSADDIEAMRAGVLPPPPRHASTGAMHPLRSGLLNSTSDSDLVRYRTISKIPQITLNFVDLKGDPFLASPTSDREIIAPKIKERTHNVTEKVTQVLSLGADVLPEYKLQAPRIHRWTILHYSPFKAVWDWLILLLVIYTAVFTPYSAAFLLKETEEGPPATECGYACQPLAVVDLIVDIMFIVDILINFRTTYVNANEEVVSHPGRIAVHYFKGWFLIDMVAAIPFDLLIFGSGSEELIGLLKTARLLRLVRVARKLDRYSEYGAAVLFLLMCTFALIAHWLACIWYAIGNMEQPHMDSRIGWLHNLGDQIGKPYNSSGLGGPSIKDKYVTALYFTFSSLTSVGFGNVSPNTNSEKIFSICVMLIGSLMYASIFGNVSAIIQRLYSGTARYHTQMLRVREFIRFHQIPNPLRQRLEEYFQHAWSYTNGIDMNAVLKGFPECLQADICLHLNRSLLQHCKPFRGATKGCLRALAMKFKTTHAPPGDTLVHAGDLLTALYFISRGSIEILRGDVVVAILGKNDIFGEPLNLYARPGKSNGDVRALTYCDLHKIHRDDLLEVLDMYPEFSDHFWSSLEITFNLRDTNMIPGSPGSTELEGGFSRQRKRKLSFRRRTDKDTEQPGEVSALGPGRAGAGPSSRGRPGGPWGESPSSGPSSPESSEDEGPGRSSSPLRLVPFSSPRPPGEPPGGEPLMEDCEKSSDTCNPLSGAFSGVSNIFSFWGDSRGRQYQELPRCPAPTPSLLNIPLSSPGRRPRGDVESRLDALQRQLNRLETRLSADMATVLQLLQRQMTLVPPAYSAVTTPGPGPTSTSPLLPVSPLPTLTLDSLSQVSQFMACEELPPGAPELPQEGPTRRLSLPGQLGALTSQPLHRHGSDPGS

CYP3A4 [6] = biological target: T2, CYP3A4 (Homo sapiens, UniProt P08684); assay: Reversible inhibition of CYP3A4 assessed as conversion of testosterone to 6-beta-hydroxytestosterone at 10 uM relative to control; assay type: ADME; settings: probe testosterone
T2 sequence (P08684 whole entry): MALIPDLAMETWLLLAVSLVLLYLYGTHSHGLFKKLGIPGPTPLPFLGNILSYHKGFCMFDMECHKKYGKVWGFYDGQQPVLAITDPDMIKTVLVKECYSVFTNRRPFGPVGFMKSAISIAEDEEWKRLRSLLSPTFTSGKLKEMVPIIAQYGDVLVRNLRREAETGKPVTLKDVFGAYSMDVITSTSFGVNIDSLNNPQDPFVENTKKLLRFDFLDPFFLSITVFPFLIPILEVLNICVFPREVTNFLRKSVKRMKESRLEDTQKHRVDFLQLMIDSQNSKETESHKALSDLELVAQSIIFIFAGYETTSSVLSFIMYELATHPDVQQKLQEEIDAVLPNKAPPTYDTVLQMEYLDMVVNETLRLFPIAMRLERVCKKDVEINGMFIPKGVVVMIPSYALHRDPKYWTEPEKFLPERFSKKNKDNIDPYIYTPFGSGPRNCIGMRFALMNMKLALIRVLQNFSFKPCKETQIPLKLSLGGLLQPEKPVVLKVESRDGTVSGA

CYP3A4 [7] = biological target: T2, CYP3A4; assay: Time dependent inhibition of CYP3A4 assessed as conversion of testosterone to 6-beta-hydroxytestosterone at 10 uM relative to control; assay type: ADME; settings: probe testosterone
Summary of the method: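 Rate of CYP3A4 conversion of testosterone (250 μM) to 6-β-hydroxytestosterone measured before and after a 30 min incubation with compound at 10 μM (in DMSO). Difference expressed as % loss.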

[8] = Oral bioavailability in Sprague-Dawley rat at 3 mg/kg; assay type: ADME, organism-based; settings: in vivo
[9] = Oral bioavailability in Sprague-Dawley rat at 20 mg/kg; assay type: ADME, organism-based; settings: in vivo

| solubility [1] | bioavailability [2] | IC50 (Renin [3]) | IC50 (Renin [4]) | activity % at 10 µM (CYP3A4 [6]) | inhibition at 10 µM (CYP3A4 [7]) | bioavailability [8] | bioavailability [9] | Compound | Ki [5] |
| --- | --- | --- | --- | --- | --- | --- | --- | --- | --- |
| soluble |  |  |  |  |  |  |  | COCCCc1cc(CN(C(=O)[C@H]2CNCC[C@@H]2c2ccn(C)c(=O)c2)C2CC2)cc(Br)c1C.Cl |  |
|  | 17% | 0.05 nM | 0.48 nM | 16% | 70% |  |  | Cn1ccc([C@H]2CCNC[C@@H]2C(=O)N(Cc2cn(Cc3ccc(F)cc3)c3cccc(F)c23)C2CC2)cc1=O | 750 nM |
|  |  | 0.88 nM | 2 nM | 61% | 44% | 0% |  | Cn1ccc([C@H]2CCNC[C@@H]2C(=O)N(Cc2cn(Cc3cccnc3)c3cccc(F)c23)C2CC2)cc1=O | 12000 nM |
|  |  | 0.4 nM | 1.4 nM | 54% | 34% |  | 4% | COCCCc1cc(CN(C(=O)[C@H]2CNCC[C@@H]2c2ccn(C)c(=O)c2)C2CC2)c2ccccc2c1 | 17000 nM |
|  |  | 8.5 nM | 17 nM | 52% | 15% |  | 8% | Cn1ccc([C@H]2CCNC[C@@H]2C(=O)N(Cc2cc(CCC#N)cc(Cl)c2Cl)C2CC2)cc1=O | 17000 nM |
|  |  | 0.02 nM | 0.62 nM | 19% | 43% | 16% |  | Cn1ccc([C@H]2CCNC[C@@H]2C(=O)N(Cc2cn(Cc3ccccc3)c3cccc(F)c23)C2CC2)cc1=O |  |
|  |  | 61 nM | 210 nM | 45% | 56% |  | 1% | COC(=O)NCCc1cc(Cl)c(Cl)c(CN(C(=O)[C@H]2CNCC[C@@H]2c2ccn(C)c(=O)c2)C2CC2)c1 | 15000 nM |
|  | 28% | 3 nM | 6.5 nM | 23% | 1% |  |  | COCCCc1cc(Cl)cc(CN(C(=O)[C@H]2CNCC[C@@H]2c2ccn(C)c(=O)c2)C2CC2)c1 | 7600 nM |
|  |  | 12 nM | 8.4 nM | 74% | 0% | 0% |  | Cn1ccc([C@H]2CCNC[C@@H]2C(=O)N(Cc2c[nH]c3cccc(F)c23)C2CC2)cc1=O | > 29000 nM |
|  |  | 0.6 nM | 2.2 nM | 68% | 23% |  | 18% | COCCc1cc(Cl)c(Cl)c(CN(C(=O)[C@H]2CNCC[C@@H]2c2ccn(C)c(=O)c2)C2CC2)c1 | 11000 nM |

— ChEMBL document CHEMBL1795332, “Renin inhibitors for the treatment of hypertension: design and optimization of a novel series of pyridone-substituted piperidines” (Bioorg Med Chem Lett, 2011)
